≈ marks a conversion by molar mass, not a printed value. Calls of active or inactive are those of the source. The rule behind the calls is not given here.
How the values were obtained:
Assay type in all cases: functional
[1] = test system: Mycobacterium tuberculosis; assay: Induction of drug resistance in Mycobacterium tuberculosis H37Ra at 10 to 16 fold MIC; conditions: time 4-5 weeks
Summary of the method: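 Exponential-phase H37Ra, about 10⁷ bacteria, plated on 7H11 agar with compound at 10x and 16x MIC. Incubated 4–5 weeks at 37 °C. Frequency calculated as mutant colonies divided by total cells plated. Clones confirmed by PCR and Sanger sequencing of atp genes and rv0678.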

[2] = test system: Mycobacterium tuberculosis; assay: Antibacterial activity against Bedaquiline- sensitive Mycobacterium tuberculosis H37Ra harboring atpB.K179N_01 mutant incubated for 7 days by resazurin staining based microtiter assay; conditions: time 7 day
Summary of the method: (§1)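 Resazurin microtiter assay on H37Ra atpB K179N mutants and wild type, using exponential cultures diluted to OD 0.02. 3-fold serial dilution from 10 µM (0.002–10 µM), in triplicate. After 7 days, 0.02% resazurin added for 24 h, then fluorescence read (ex 530/em 590 nm). MIC taken from four-parameter variable-slope nonlinear regression.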

[3] = test system: Mycobacterium tuberculosis; assay: Antibacterial activity against Bedaquiline- sensitive Mycobacterium tuberculosis H37Ra harboring atpB.K179N_02 mutant incubated for 7 days by resazurin staining based microtiter assay; conditions: time 7 day; summary of the method: as §1

Compound	Activity [1]	MIC [2] [µM]	MIC [3] [µM]
O=c1c(NCc2ccccn2)c(-c2ccc(N3CCCCC3)cc2)c1=O	Active		
COc1ccc(-c2c(NCc3ccccn3)c(=O)c2=O)cc1	Active		
COc1nc2ccc(Br)cc2cc1[C@@H](c1ccccc1)[C@@](O)(CCN(C)C)c1cccc2ccccc12 [BEDAQUILINE]		0.11 (≈ 0.0611 µg/mL)	0.12 (≈ 0.0667 µg/mL)

Reference: ChEMBL document CHEMBL5390255, “Expanding the squaramide library as mycobacterial ATP synthase inhibitors: Innovative synthetic pathway and biological evaluation” (Bioorg Med Chem, 2023)
